Results taken from ChEMBL document CHEMBL1138269, “Antimicrobial lexitropsins containing amide, amidine, and alkene linking groups” (J Med Chem, 2007).
≈ marks a conversion by molar mass, not a printed value.

Columns and labels:
Format in all cases: functional
[1] = system: Candida albicans; experiment: Antifungal activity against Candida albicans NCPF 3179; conditions: Candida albicans; read-out: MIC
How it was run: (§1)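 Antifungal microdilution in Sabouraud broth. Test sample at 200 µg mL-1 working solution in sterile water was serially doubled down successive rows. Incubation was at 25 °C, followed by visual growth check and addition of resazurin indicator. Read-out is MIC in µg mL-1.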

[2] = system: Staphylococcus aureus; experiment: Antibacterial activity against methicillin-resistant Staphylococcus aureus clinical isolate 5
How it was run: (§2)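 Broth microdilution MIC against clinical S. aureus isolates (incl. MRSA), run per NCCLS guidelines in 96-well plates. Test sample dissolved in sterile water to a 200 µg mL-1 working concentration, then doubling dilutions in Mueller-Hinton broth. Incubated at 37 °C, growth read visually plus resazurin indicator. MIC reported in µg/mL.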

[3] = system: Staphylococcus aureus; experiment: Antibacterial activity against methicillin-resistant Staphylococcus aureus clinical isolate 2; how it was run: as §2
[4] = system: Staphylococcus aureus; experiment: Antibacterial activity against methicillin-resistant Staphylococcus aureus clinical isolate 4; how it was run: as §2
[5] = system: Staphylococcus aureus; experiment: Antibacterial activity against methicillin-sensitive Staphylococcus aureus NCTC 6571
How it was run: (§3)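 Broth microdilution in Mueller-Hinton broth. Samples were dissolved in sterile water to 200 µg mL-1 as the working solution and doubling dilutions were made across rows. Plates were incubated at 37 °C and inspected visually, with resazurin added as growth indicator. MIC reported in µg mL-1.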

[6] = system: Enterococcus faecalis; experiment: Antibacterial activity against Streptococcus faecalis NCTC 775; how it was run: as §3
[7] = system: Mycolicibacterium fortuitum; experiment: Antibacterial activity against Mycobacterium fortuitum NCTC 10394; how it was run: as §3
[8] = system: Aspergillus niger; experiment: Antifungal activity against Aspergillus niger IMI 149007; how it was run: as §1
[9] = system: Staphylococcus aureus; experiment: Antibacterial activity against methicillin-resistant Staphylococcus aureus clinical isolate 3; how it was run: as §2
[10] = system: Staphylococcus aureus; experiment: Antibacterial activity against methicillin-resistant Staphylococcus aureus clinical isolate 1; how it was run: as §2
[11] = Staphylococcus aureus, NCTC 6571, read-out: MIC
[12] = Enterococcus faecalis, NCTC 775, read-out: MIC

SMILES | MIC [1] [µg/mL] | MIC [2] [µg/mL] | MIC [3] [µg/mL] | MIC [4] [µg/mL] | MIC [5, 11] [µg/mL] | MIC [6, 12] [µg/mL] | MIC [7] [µg/mL] | MIC [8] [µg/mL] | MIC [9] [µg/mL] | MIC [10] [µg/mL] | MIC [5] [µg/mL] | MIC [6] [µg/mL]
Cn1cc(NC(=O)c2cc(NC(=O)c3cc(NC(=O)c4cccc(Cl)c4)cn3C)cn2C)cc1C(=O)NCCc1ccccn1 | > 50 | > 64 | > 64 | > 64 | > 50 | > 50 | > 50 | > 50 | > 64 | > 64 | – | –
COc1cccc(/C=C/c2ccc(C(=O)Nc3cc(C(=O)Nc4cc(C(=O)NCCN5CCOCC5)n(C)c4)n(C)c3)cc2)c1 | > 50 | 4 (≈ 6.55 µM) | 4 (≈ 6.55 µM) | 4 (≈ 6.55 µM) | 6 (≈ 9.82 µM) | 50 (≈ 81.9 µM) | > 50 | > 50 | 4 (≈ 6.55 µM) | 2 (≈ 3.27 µM) | – | –
COc1cccc(C(=N)Nc2cc(C(=O)Nc3cc(C(=O)Nc4cc(C(=O)NCCCN5CCOCC5)n(C)c4)n(C)c3)n(C)c2)c1 | > 50 | > 64 | > 64 | > 64 | > 50 | > 50 | > 50 | > 50 | > 64 | > 64 | – | –
CSc1ccc(/C=C/c2ccc(C(=O)Nc3cc(C(=O)Nc4cc(C(=O)NCCN5CCOCC5)n(C)c4)n(C)c3)cn2)cc1 | > 50 | 0.5 (≈ 0.796 µM) | 4 (≈ 6.37 µM) | 1 (≈ 1.59 µM) | 6 (≈ 9.56 µM) | > 50 | > 50 | > 50 | 2 (≈ 3.19 µM) | 0.5 (≈ 0.796 µM) | – | –
Cn1cc(NC(=O)c2cc(NC(=O)c3ccc(/C=C/c4cccnc4)cc3)cn2C)cc1C(=O)NCCN1CCOCC1 | > 50 | 1 (≈ 1.72 µM) | 8 (≈ 13.8 µM) | 8 (≈ 13.8 µM) | 35 (≈ 60.2 µM) | 35 (≈ 60.2 µM) | > 50 | > 50 | 4 (≈ 6.88 µM) | 2 (≈ 3.44 µM) | – | –
Cn1cc(NC(=O)c2cc(NC(=O)c3cc(/C=C/c4cnc5ccccc5c4)cn3C)cn2C)cc1C(=O)NCCN1CCOCC1 | > 50 | 16 (≈ 25.2 µM) | > 64 | > 64 | > 50 | > 50 | > 50 | > 50 | > 64 | 4 (≈ 6.3 µM) | – | –
COc1cccc(/C=C/c2ccc(C(=O)Nc3cc(C(=O)Nc4cc(C(=O)NCCCN(C)C)n(C)c4)n(C)c3)cc2)c1 | > 50 | 6.25 (≈ 10.7 µM) | 6.25 (≈ 10.7 µM) | 6.25 (≈ 10.7 µM) | 6 (≈ 10.3 µM) | > 50 | > 50 | 50 (≈ 85.8 µM) | 6.25 (≈ 10.7 µM) | 6.25 (≈ 10.7 µM) | – | –
CC(C)CCc1sc(NC(=O)c2cc(NC(=O)c3cc4ccccc4cn3)cn2C)nc1C(=O)NCCCN(C)C | > 50 | > 64 | > 64 | > 64 | 50 (≈ 86.8 µM) | 50 (≈ 86.8 µM) | > 50 | > 50 | > 64 | > 64 | – | –
COc1cccc(C(=O)Nc2cc(C(=O)Nc3cc(C(=O)Nc4nc(C(=O)NCCCN(C)C)c(C(C)C)s4)n(C)c3)n(C)c2)c1 | > 50 | 32 (≈ 49.3 µM) | 32 (≈ 49.3 µM) | 32 (≈ 49.3 µM) | 25 (≈ 38.5 µM) | 25 (≈ 38.5 µM) | > 50 | > 50 | 32 (≈ 49.3 µM) | 16 (≈ 24.7 µM) | – | –
CC(C)c1sc(NC(=O)c2cc(NC(=O)c3cc(NC(=O)c4cccc(Cl)c4)cn3C)cn2C)nc1C(=O)NCCCN(C)C | > 50 | 2 (≈ 3.06 µM) | 11 (≈ 16.8 µM) | 0.5 (≈ 0.765 µM) | 13 (≈ 19.9 µM) | 6 (≈ 9.19 µM) | > 50 | > 50 | 11 (≈ 16.8 µM) | 11 (≈ 16.8 µM) | – | –
Cn1cc(NC(=O)c2cc(NC(=O)c3ccc(/C=C/c4nc5ccccc5o4)cc3)cn2C)cc1C(=O)NCCN1CCOCC1 (stereo in doubt; 79) | > 50 | 1 (≈ 1.61 µM) | 16 (≈ 25.7 µM) | 1 (≈ 1.61 µM) | – | – | > 50 | > 50 | 1 (≈ 1.61 µM) | 1 (≈ 1.61 µM) | 13 (≈ 20.9 µM) | 25 (≈ 40.2 µM)
Cn1cc(NC(=O)c2cc(NC(=O)c3ccc(/C=C/c4ccncc4)cc3)cn2C)cc1C(=O)NCCN1CCOCC1 | 50 (≈ 86 µM) | 0.5 (≈ 0.86 µM) | 2 (≈ 3.44 µM) | 1 (≈ 1.72 µM) | 2 (≈ 3.44 µM) | 25 (≈ 43 µM) | > 50 | > 50 | 1 (≈ 1.72 µM) | 0.5 (≈ 0.86 µM) | – | –
COc1cccc(/C=C/c2cc(C(=O)Nc3cc(C(=O)Nc4cc(C(=O)NCCCN(C)C)n(C)c4)n(C)c3)n(C)c2)c1 | 50 (≈ 85.4 µM) | 32 (≈ 54.6 µM) | 32 (≈ 54.6 µM) | 32 (≈ 54.6 µM) | > 50 | 25 (≈ 42.7 µM) | > 50 | > 50 | 32 (≈ 54.6 µM) | 32 (≈ 54.6 µM) | – | –
